Consider 13 molecules from PubChem BioAssay.

A short description of experiment [1]: inhibitors of TNFa-induced NFkB p65 translocation, primary screen, imaging, HUVEC, MLSMR starter and 10KST1 sets (AID 438;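 active means inhibition above 20% together with a positive visual image hit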;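 further: compound added about 3h40 before a 20 min TNFalpha stimulation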;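 on inhibition: signal is the nuclear over cytoplasmic p65 intensity ratio per well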). Conditions: HUVEC TNFa-induced p65 nuclear translocation; cell count: measured here: nuclei count (cytotoxicity indicator), at 2.08 µM; inhibition: at 2 µM, stronger effect = higher value, 0% TNFa-plus-vehicle, 100% no-TNFa wells.
Experiment [2] is described as follows: endothelial E-selectin expression blockers – imaging, HUVEC, immunofluorescence, MLSMR starter and 10KST1 sets, primary screen (AID 487;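 active means visually confirmed hit in the image check and inhibition above 20%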;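 on inhibition: signal is fraction of cell area covered by stained E-selectin grains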;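 on nuclei count: 100% = median nuclei count of all wells on the same plate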). Conditions: HUVEC TNFalpha-induced E-selectin immunofluorescence imaging, at 2 µM; inhibition: stronger effect = higher value; nuclei count: measured here: cell number, toxicity.
The nature of experiment [3]: Primary imaging screen for DUSP6 inhibitors that restore phospho-Erk in transfected HeLa cells, chemical complementation (AID 609;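 active means compounds giving at least 50% inhibition in the cell-based MKP-3 phosphatase rescue imaging test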;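 on inhibition: phospho-Erk level distribution per well compared with pooled transfected vehicle control wells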). Conditions: HeLa MKP-3 transfected, phospho-Erk imaging KS statistic, at 10 µM, cells stimulated with TPA for 15 min.
In experiment [4] the target is Dual specificity protein phosphatase 6 (Homo sapiens) (UniProt Q16828). The experiment is described as above. Conditions: HeLa MKP-3 transfected, phospho-Erk imaging KS statistic; at 10 µM; stronger effect = higher value; cells stimulated with TPA for 15 min.
Experiment [5] deals with Voltage-gated potassium channel subunit beta-2 (Rattus norvegicus) (UniProt P62483). Description: inhibitors of rat Kvbeta2 reductase activity – biochemical, NADPH fluorescence, primary screen (AID 622;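 active means fluorescence slope higher than the sample average by over 3 SD, cut at about -0.22 in these data, passing the limit was not always enough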;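 further: slope of raw intensity against log time taken from 70 to 1610 s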). Conditions: recombinant KvBeta, 4-cyanobenzaldehyde reduction, at 10 µM, stronger effect = higher value.
The target is the same in experiment [6]. Description: enhancers of rat Kvbeta2 NADPH turnover – biochemical, NADPH fluorescence, primary screen (AID 623).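 Further: fluorescence intensity change per second fitted from 20 to 320 s.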 Conditions: Recombinant KvBeta, NADPH fluorescence decrease slope, 10 min; at 10 µM; stronger effect = lower value.
In experiment [7] the target is Alpha-2C adrenergic receptor (Homo sapiens) (UniProt P18825). Kind of experiment: compounds altering alpha2C-coupled GIRK flux – cell-based, HEK293 alpha2C/GIRK1/2, thallium flux, primary screen (AID 624;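 active means fluorescence slope after compound addition differing from the mean of all screened samples at 99.7% confidence, in either direction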;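 further: slope of fluorescence ratio to pre-addition baseline per second over 15 to 24 s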). Conditions: thallium flux BTC fluorescence, at 10 µM, actives lie on both sides.
Experiment [8] can be described thus: inhibitors of larval lipid processing in zebrafish, primary screen, whole organism, PED6 fluorescence, gall bladder and intestine (AID 686;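 active means a full or partial loss of lipid-probe fluorescence in the fish gall bladder, intestine or both, judged by eye; inactive means no fluorescence loss, or compound toxic to the fish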;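 further: signal comes from phospholipase A2 cleavage of quenched PED6 carried via bile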). Conditions: Zebrafish larvae PED6 lipid processing, fluorescence scoring; screened at 20 µM (by protocol). An outline of the steps: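 Doses: 20 µM single dose. Test system: live zebrafish larvae aged 5-7 days, whole organism. Quantity: five larvae per well. Measured by: By-eye fluorescence microscopy. Reagent: ingested quenched lipid PED6 at 100 nM. Read-out: visual per-well fluorescence inhibition score. Times: overnight exposure of larvae to compound plus PED6.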

Experiment [9] in a line: loss of swimming-algae plug formation – whole organism, Chlamydomonas reinhardtii, WT vs cilia-less mutant, absorbance, 96-well, primary screen (AID 463189;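 active means inhibition at or above 50% relative to wild type and mutant plate controls; inactive means inhibition below 50%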;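 further: 0% = wild type cc124 cells in DMSO and 100% = ciliumless bld1 mutant cells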). Conditions: Chlamydomonas reinhardtii gravitaxis, OD600 absorbance, 2 days; at 10 µM; stronger effect = higher value.
The mark [10] stands for this setting: measured here: cell density z-score.
The mark [11] stands for this setting: measured here: nuclear c-Myc green intensity z-score.
The mark [12] stands for this setting: measured here: nuclear pErk red intensity z-score, stronger effect = higher value.

Calls of active or inactive are those of the source.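 How the source made its calls, unless noted: active means NADPH fluorescence slope more negative than the mean of all samples by about 3 SD, 99.7% confidence; inactive means the rest.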

Chain of Dual specificity protein phosphatase 6 (Homo sapiens) (Q16828 whole entry, looked up): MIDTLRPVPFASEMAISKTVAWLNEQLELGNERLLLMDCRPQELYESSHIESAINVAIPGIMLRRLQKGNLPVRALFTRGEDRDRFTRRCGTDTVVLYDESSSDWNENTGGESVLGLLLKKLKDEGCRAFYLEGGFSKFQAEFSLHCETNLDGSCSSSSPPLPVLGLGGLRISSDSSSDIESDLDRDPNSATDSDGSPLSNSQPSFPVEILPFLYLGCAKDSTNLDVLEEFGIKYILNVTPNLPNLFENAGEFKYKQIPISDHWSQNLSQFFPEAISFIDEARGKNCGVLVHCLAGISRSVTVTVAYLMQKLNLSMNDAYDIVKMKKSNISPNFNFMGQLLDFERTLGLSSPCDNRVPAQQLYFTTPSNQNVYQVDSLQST
Chain of Voltage-gated potassium channel subunit beta-2 (Rattus norvegicus) (P62483 whole entry, looked up): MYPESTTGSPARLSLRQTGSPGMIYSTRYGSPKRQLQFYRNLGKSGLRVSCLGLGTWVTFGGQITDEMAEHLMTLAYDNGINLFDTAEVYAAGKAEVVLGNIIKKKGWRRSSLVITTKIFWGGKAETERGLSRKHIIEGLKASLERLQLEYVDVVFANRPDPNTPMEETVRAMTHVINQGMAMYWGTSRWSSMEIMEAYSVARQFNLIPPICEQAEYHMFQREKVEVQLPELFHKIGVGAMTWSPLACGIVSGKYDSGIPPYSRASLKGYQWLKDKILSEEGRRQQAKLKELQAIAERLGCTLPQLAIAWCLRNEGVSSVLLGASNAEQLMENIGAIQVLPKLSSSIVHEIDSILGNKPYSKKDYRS
Chain of Alpha-2C adrenergic receptor (Homo sapiens) (P18825 whole entry, looked up): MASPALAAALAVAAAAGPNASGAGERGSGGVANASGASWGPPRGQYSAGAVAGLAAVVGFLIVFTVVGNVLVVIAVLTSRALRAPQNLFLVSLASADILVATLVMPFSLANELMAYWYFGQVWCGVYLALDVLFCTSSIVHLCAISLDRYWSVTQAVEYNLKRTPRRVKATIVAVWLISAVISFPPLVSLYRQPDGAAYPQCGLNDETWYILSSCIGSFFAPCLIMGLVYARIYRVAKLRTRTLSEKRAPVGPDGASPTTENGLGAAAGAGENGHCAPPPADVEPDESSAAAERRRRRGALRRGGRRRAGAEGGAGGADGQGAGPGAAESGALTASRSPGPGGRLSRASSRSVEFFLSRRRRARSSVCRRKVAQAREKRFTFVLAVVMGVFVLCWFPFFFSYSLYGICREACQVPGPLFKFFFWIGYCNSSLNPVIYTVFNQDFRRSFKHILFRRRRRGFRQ

By inhibition is commonly meant the relative decrease from the control value, in per cent. Regarding `CSc1nc(N)nc(SCC(=O)CC(=O)OC(C)C)c1C#N`, the cell count in [1] was 553. The inhibition is -7.1% (inactive) in experiment [1], -118% (inactive) in [2], 16.8% (inactive) in experiment [4] and 11.6% (inactive) in experiment [9]. The molecule also yielded a nuclei count in experiment [2] of 212%. Besides, the z-score in experiment [3] (setting [10]) was 0.352; in [3] (setting [11]), -0.157; in experiment [3] (setting [12]), -2.15. Also, in [5], the fluorescence slope is -0.372 (inactive). Also, the NADPH fluorescence slope in experiment [6] is -4.1e-07 (inactive). In addition, the slope in [7] is 0.00422 (inactive). Further, the outcome in experiment [8] was inactive.
For the molecule `O=C(O)c1cnn2c(C(F)(F)F)cc(-c3ccco3)nc12`, in experiment [1], the cell count came out at 416. Moreover, the inhibition is 1.3% (inactive) in [1], -45.3% (inactive) in [2], 9.39% (inactive) in [4] and 17.4% (inactive) in [9]. The nuclei count in experiment [2] turned out to be 96.3%. Further, the results for the z-score in experiment [3] (setting [10]), in experiment [3] (setting [11]) and in experiment [3] (setting [12]) were 1.16, -0.0109 and -0.464, respectively. In addition, in [5], the fluorescence slope was -0.48 (inactive). Also, the NADPH fluorescence slope in experiment [6] is -7.9e-05 (inactive). The slope in experiment [7] was 0.005 (inactive). Further, the molecule was classed as inactive in experiment [8].
As for `CC1(C)Cc2c(C#N)c(SCC(=O)c3ccccc3)nc(N3CCCC3)c2CO1`, the cell count in [1] worked out at 520. The inhibition was -6.5% (inactive) in experiment [1], 15.1% (inactive) in experiment [2], 9.82% (inactive) in experiment [4] and 46.4% (inactive) in [9]. In experiment [2], this molecule gave a nuclei count of 115%. In addition, the z-score in experiment [3] (setting [10]) is 1.33; in [3] (setting [11]), -0.926; in experiment [3] (setting [12]), -0.674. Besides, in experiment [5], the fluorescence slope was -0.395 (inactive). Also, the NADPH fluorescence slope in experiment [6] is 8.2e-06 (inactive). For the same molecule, the slope in experiment [7] is 0.00654 (inactive). Also, the call in experiment [8] was inactive.
On to `COc1cccc(OC)c1-c1nn2c(-c3ccccc3Cl)nnc2s1`, for which the cell count in experiment [1] came to 611. For the same molecule, the inhibition was -4.2% (inactive) in experiment [1], -50.2% (inactive) in experiment [2], -6.06% (inactive) in experiment [4] and 101% (active) in [9]. In experiment [2], this molecule gave a nuclei count of 159%. Besides, the figures for the z-score in experiment [3] (setting [10]), in [3] (setting [11]) and in experiment [3] (setting [12]) were 1.55, -0.0979 and -0.298, respectively. Further, the fluorescence slope in experiment [5] was -0.444 (inactive). The NADPH fluorescence slope in experiment [6] is -0.000105 (inactive). Besides, the slope in experiment [7] was 0.00355 (inactive). In experiment [8], the outcome was inactive.
Turning to `CCCCNC(=O)N1CCOCCOCCN(C(=O)NCCCC)CCOCCOCC1`, the cell count in experiment [1] was determined as 546. The inhibition was -15.4% (inactive) in [1], -120% (inactive) in experiment [2], 3.97% (inactive) in experiment [4] and 17.8% (inactive) in [9]. In addition, the nuclei count in [2] was determined as 144%. The z-score in experiment [3] (setting [10]) was 1.2; in [3] (setting [11]), -1.56; in experiment [3] (setting [12]), 0.0473. The fluorescence slope in [5] was -0.526 (inactive). The NADPH fluorescence slope in experiment [6] is -2.2e-05 (inactive). The slope in [7] was 0.00599 (inactive). For the same molecule, the molecule was called inactive in experiment [8].
Take `CC1(C(=O)O)CCC(C(=O)NC2CCCCCC2)C1(C)C` (centres undefined): the cell count in experiment [1] came out at 542. Also, the inhibition is -9.8% (inactive) in experiment [1], -131% (inactive) in [2], 28.6% (inactive) in [4] and 28.8% (inactive) in [9]. The molecule further showed a nuclei count in experiment [2] of 196%. The z-score is 1.72 in experiment [3] (setting [10]), -0.55 in [3] (setting [11]) and -1.37 in [3] (setting [12]). For the same molecule, the fluorescence slope in [5] was -0.513 (inactive). Moreover, in experiment [6], the NADPH fluorescence slope was -0.000107 (inactive). Also, in experiment [7], the slope was 0.00621 (inactive). Further, the call in [8] was inactive.
Consider `CCOC(=O)CSc1nc(NC#N)nc(N(CC)CC)n1`, for which the cell count in [1] is 650. For the same molecule, the inhibition in experiment [1] is -7.6% (inactive); in experiment [2], -42.9% (inactive); in experiment [4], 13.2% (inactive); in experiment [9], -12.7% (inactive). The molecule also gave a nuclei count in experiment [2] of 165%. The z-score is -0.121 in experiment [3] (setting [10]), -0.374 in experiment [3] (setting [11]) and -1.34 in experiment [3] (setting [12]). Further, in experiment [5], the fluorescence slope was -0.51 (inactive). Besides, the NADPH fluorescence slope in experiment [6] is -9.5e-05 (inactive). Also, the slope in experiment [7] is 0.0053 (inactive). Further, the result in experiment [8] was inactive.
For `Cc1[nH]nc2cn[nH]c12`, the cell count in experiment [1] amounted to 531. Besides, the inhibition in experiment [1] is -7.3% (inactive); in experiment [2], -92.8% (inactive); in [4], -5.89% (inactive); in [9] it was 4.67% (inactive). The molecule further displayed a nuclei count in experiment [2] of 130%. Moreover, the z-score in [3] (setting [10]) is -0.515; in experiment [3] (setting [11]), 1.09; in [3] (setting [12]), 1.21. In [5], the fluorescence slope is -0.526 (inactive). Besides, the NADPH fluorescence slope in [6] was -5.7e-05 (inactive). Also, the slope in [7] was 0.00413 (inactive). For the same molecule, the call in experiment [8] was inactive.
Consider `O=C(NCCOCCOCCNC(=O)c1cccnc1)c1cccnc1`, for which the cell count in [1] worked out at 490. In addition, the inhibition was 0.8% (inactive) in experiment [1], -165% (inactive) in [2], 34.8% (inactive) in [4] and -5.31% (inactive) in experiment [9]. Besides, the nuclei count in [2] turned out to be 151%. The z-score in experiment [3] (setting [10]) is -2.67; in experiment [3] (setting [11]) it was -0.0249; in [3] (setting [12]) it was -0.654. Moreover, the fluorescence slope in [5] was -0.514 (inactive). Further, in [6], the NADPH fluorescence slope is -7.5e-05 (inactive). For the same molecule, in experiment [7], the slope is 0.00454 (inactive). Besides, in experiment [8], the outcome was inactive.
For `O=C(O)C(Cc1c[nH]c2ccccc12)NS(=O)(=O)c1cccc2nsnc12` (centres undefined), in experiment [1], the cell count amounted to 564. In addition, the inhibition in experiment [1] was -1.2% (inactive); in experiment [2] it was -96.3% (inactive); in [4], 19.1% (inactive); in experiment [9], -3.63% (inactive). In experiment [2], this molecule had a nuclei count of 160%. Besides, the z-score in [3] (setting [10]) is -0.832; in experiment [3] (setting [11]), -0.134; in experiment [3] (setting [12]), 0.46. For the same molecule, the fluorescence slope in experiment [5] was -0.487 (inactive). For the same molecule, the NADPH fluorescence slope in [6] is -5.5e-05 (inactive). In addition, the slope in [7] was 0.00789 (inactive). The molecule was called inactive in experiment [8].
For the molecule `c1csc(-c2nn3c(C4CCCCC4)nnc3s2)c1`, the cell count in [1] was found to be 623. Moreover, the inhibition in [1] was -8.5% (inactive); in experiment [2], -52.2% (inactive); in experiment [4], -15% (inactive); in [9], 13.7% (inactive). In [2], this molecule yielded a nuclei count of 155%. In addition, the z-score is -1.83 in experiment [3] (setting [10]), -0.584 in experiment [3] (setting [11]) and 2.62 in experiment [3] (setting [12]). Also, the fluorescence slope in experiment [5] is -0.426 (inactive). In addition, the NADPH fluorescence slope in [6] is -0.00015 (inactive). Also, the slope in experiment [7] is 0.00407 (inactive). Also, the outcome in [8] was inactive.
Regarding `O=S(=O)(c1ccccc1)N1CCC(N2CCCCCC2)CC1`, the cell count in experiment [1] stood at 360. For the same molecule, the inhibition in experiment [1] is -15.1% (inactive); in [2], -30.4% (inactive); in [4], -8.95% (inactive); in experiment [9], 32.5% (inactive). This molecule yielded a nuclei count in experiment [2] of 107%. In addition, the z-score in experiment [3] (setting [10]) was -1.31; in [3] (setting [11]), -0.622; in experiment [3] (setting [12]) it was 0.193. In addition, the fluorescence slope in experiment [5] is -0.39 (inactive). For the same molecule, the NADPH fluorescence slope in experiment [6] was 2.7e-05 (inactive). In experiment [7], the slope is 0.00532 (inactive). The call in [8] was inactive.
Take `COc1cccc(OC)c1OCC(C)CNCC1CCCO1` (centres undefined): the cell count in experiment [1] worked out at 524. The inhibition is -5.6% (inactive) in [1], -156% (inactive) in experiment [2], 9.39% (inactive) in experiment [4] and 11.3% (inactive) in experiment [9]. The molecule also registered a nuclei count in [2] of 123%. Moreover, the z-score in experiment [3] (setting [10]) was -1; in [3] (setting [11]), 1.14; in experiment [3] (setting [12]), 1.28. For the same molecule, the fluorescence slope in experiment [5] is -0.524 (inactive). The NADPH fluorescence slope in [6] is -5e-05 (inactive). Also, the slope in experiment [7] is 0.00511 (inactive). Moreover, in [8], the result was inactive.
